Assay results as given in ChEMBL document CHEMBL1123027, “Synthesis and biological activity of 5-thiobredinin and certain related 5-substituted imidazole-4-carboxamide ribonucleosides” (J Med Chem, 1985).

Key:
[1] = system: Rift Valley fever virus; test: (§1) Therapeutic index against Rift valley fever virus.; assay type: organism-based; settings: in vivo, read-out: Therapeutic index
[2] = system: Vaccinia virus; test: In vitro antiviral activity was tested against vaccinia virus(VV) virus; assay type: functional; settings: Orthopoxvirus vaccinia; read-out: ED50 (the source's name)
[3] = system: Rift Valley fever virus; test: In vitro antiviral activity was tested against rift valley fever virus(RVF) virus; assay type: functional; settings: read-out: ED50 (the source's name)
[4] = system: Venezuelan equine encephalitis virus; test: In vitro antiviral activity was tested against venezuelan equine encephalomyelitis (VEE) virus; assay type: functional; settings: read-out: ED50 (the source's name)
[5] = system: Mus musculus; test: The maximum tolerated dose was evaluated in mice and is expressed as mg/kg of body weight; assay type: functional
[6] = system: Vero; test: Maximum tolerated concentration (MTC) was evaluated in vero cells.; assay type: functional, Chlorocebus sabaeus
Procedure, shortened: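 Confluent, uninfected Vero monolayers were given compound in seven 0.5-log steps, final 5 × 10⁻⁶ to 5 × 10⁻³ M, one well per concentration, for 72 h at 37 °C in 5% CO2. Wells were checked by microscope for changes in morphology or monolayer density (lysis, rounding, detachment). The MTC is the lowest concentration giving visible cytotoxicity.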

[7] = system: Human alphaherpesvirus 2; test: In vitro antiviral activity was tested against herpes simplex virus type 2 (HSV-2); assay type: functional; settings: read-out: ED50 (the source's name)
Procedure, shortened: (§2)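 Vero cell monolayers, grown 24 h at 37 °C in 5% CO2 to confluency, were infected with HSV-2 (strain 333) at 100 TCID50 per well. After 30-min adsorption at 37 °C, compound was added in seven 0.5-log steps, final 5 × 10⁻⁶ to 5 × 10⁻³ M, in duplicate wells. After 72 h at 37 °C, the ED50 was taken as 50% inhibition of viral CPE versus untreated controls.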

[8] = system: Human respirovirus 3; test: In vitro antiviral activity was tested against parainfluenza type 3 (para3) virus; assay type: functional, para influenza virus; settings: read-out: ED50 (the source's name)
[9] = system: Venezuelan equine encephalomyelitis virus (VEE); test: Therapeutic index against Venezuelan equine encephalomyelitis virus (VEE); settings: Venezuelan equine encephalitis virus; read-out: Therapeutic index
[10] = system: Mus musculus; test: The maximum tolerated dose was evaluated in mice and expressed in terms of mg/kg of body weight; assay type: functional
[11] = system: Human alphaherpesvirus 2; test: In vitro antiviral activity was tested against herpes simplex type 2 (HSV-2); assay type: functional; settings: read-out: ED50 (the source's name); procedure, shortened: as §2
[12] = system: Human respirovirus 3; test: In vitro antiviral activity was tested against parainfluenza virus type 3 (para3) virus; assay type: functional, para influenza virus; settings: read-out: ED50 (the source's name)
[13] = system: Mus musculus; test: The maximum tolerated dose was evaluated in mice expressed in terms of mg/kg of body weight; assay type: functional
[14] = system: Vaccinia virus; test: In vitro antiviral activity was tested against vaccinia virus(VV); assay type: functional; settings: Orthopoxvirus vaccinia; read-out: ED50 (the source's name)
[15] = system: Rift Valley fever virus; test: as §1; settings: read-out: Therapeutic index
[16] = system: Venezuelan equine encephalomyelitis virus (VEE); test: Therapeutic index against Venezuelan equine encephalomyelitis virus.; assay type: organism-based; settings: venezuelan equine encephalitis virus, in vivo; read-out: Therapeutic index
[17] = system: Mus musculus; test: The maximum tolerated dose was evaluated in mice (mg/kg of body weight).; assay type: functional
[18] = system: Human alphaherpesvirus 2; test: In vitro antiviral activity was tested against herpes simplex type 2 (HSV-2) virus; assay type: functional; settings: read-out: ED50 (the source's name)
[19] = system: Human respirovirus 3; test: In vitro against parainfluenza type 3 (para3) virus; assay type: functional, para influenza virus; settings: read-out: ED50 (the source's name)

| SMILES | selectivity ratio [1] | EC50 [2] [µM] | EC50 [3] [µM] | EC50 [4] [µM] | MTC [5] [mg/kg] | MTC [6] [mM] | EC50 [7] [µM] | EC50 [8] [µM] | selectivity ratio [9] | MTC [10] [mg/kg] | EC50 [11] [µM] | EC50 [12] [µM] | MTC [13] [mg/kg] | EC50 [14] [µM] | selectivity ratio [15] | selectivity ratio [16] | MTC [17] [mg/kg] | EC50 [18] [µM] | EC50 [19] [µM] |
| --- | --- | --- | --- | --- | --- | --- | --- | --- | --- | --- | --- | --- | --- | --- | --- | --- | --- | --- | --- |
| CSc1c(C(N)=O)ncn1C1O[C@H](CO)[C@@H](O)[C@H]1O (stereo partly drawn) | 1.2 | 280 | 1800 | > 1700 | >100 | 1.6 | 4100 | 730 | 0.9 |  |  |  |  |  |  |  |  |  |  |
| NC(=O)c1ncn(C2O[C@H](CO)[C@@H](O)[C@H]2O)c1SCc1ccccc1 (stereo partly drawn) | 1.9 | 230 | 1000 | 1000 |  | >5 |  | 4400 |  | >146 | > 5000 |  |  |  |  |  |  |  |  |
| CCSc1c(C(N)=O)ncn1C1O[C@H](CO)[C@@H](O)[C@H]1O (stereo partly drawn) | 1.4 | 2600 | > 2000 | > 2000 |  | >5 | > 5000 |  |  |  |  | > 5000 | >121 |  |  |  |  |  |  |
| NC(=O)c1ncn(C2O[C@H](CO)[C@@H](O)[C@H]2O)c1S (stereo partly drawn) | 1.1 |  | > 2000 | > 2000 |  | >5 |  | 5000 |  | >110 | > 5000 |  |  | 3800 |  |  |  |  |  |
| NC(=O)c1ncn([C@@H]2O[C@H](CO)[C@@H](O)[C@H]2O)n1 [RIBAVIRIN] |  |  |  |  |  |  |  |  |  |  |  |  |  |  | 4 | 1.5 | >100 |  |  |
| Cc1c(C(N)=O)ncn1C1O[C@H](CO)[C@@H](O)[C@H]1O (stereo partly drawn) |  | 1400 | 1800 |  |  | 1.6 |  | 500 |  |  |  |  |  |  |  |  |  | 4000 |  |
| CS(=O)(=O)c1c(C(N)=O)ncn1C1O[C@H](CO)[C@@H](O)[C@H]1O (stereo partly drawn) | 2.8 |  | 8.7 | 650 |  | >5 |  |  |  | >400 |  |  |  | > 5000 |  | 1.4 |  | 5000 | > 5000 |
| CCS(=O)(=O)c1c(C(N)=O)ncn1C1O[C@H](CO)[C@@H](O)[C@H]1O (stereo partly drawn) | 1.21 |  | > 2000 | > 2000 |  | >5 |  | > 5000 |  | >134 | > 5000 |  |  | 3500 |  |  |  |  |  |
